Hck-Nef inh – inhibitors of human Hck kinase activated by Nef; Recombinant Hck-YEEI plus Nef, Z-Lyte FRET kinase assay; P08631; hit rate 0.68% among 220,000; inhibition, % at 20 µM;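 active means Hck-Nef kinase inhibition above about 50%, limit read from the data; inactive means inhibition below that limit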
Runt-SMMHC FRET – blocks binding of human RUNX1 Runt domain to CBFb-SMMHC; Cerulean-Runt/Venus-CBFb-SMMHC FRET ratio 530/480, 1 h; inhibition, % at 20 µM; hit rate 0.74% among 220,000;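 active means mean inhibition across duplicate retests at 20 µM reaching about 50%, limit read from the data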;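 further: inhibitors lower the FRET ratio by blocking Runt binding to CBFb-SMMHC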
RBBP9 inh – blocks human serine hydrolase RBBP9; O75884; recombinant RBBP9, FP-Rh probe fluorescence polarization; inhibition, % at 7.94 µM; hit rate 0.2% among 220,000; AID 1515;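 active means inhibition above the campaign mean of all tested compounds plus 3 SD, cut at about 14% in these data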
Target sequence (O75884 whole entry, looked up): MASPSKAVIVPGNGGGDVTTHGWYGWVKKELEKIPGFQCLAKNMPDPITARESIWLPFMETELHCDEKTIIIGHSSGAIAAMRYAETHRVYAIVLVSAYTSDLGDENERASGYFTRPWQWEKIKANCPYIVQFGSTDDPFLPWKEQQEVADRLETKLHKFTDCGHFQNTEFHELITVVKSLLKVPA
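Test system: recombinant human RBBP9; Timing: 30 min then 45 min, 25 °C; Detection: fluorescence polarization; Control set: RBBP9 with DMSO as uninhibited control, no-protein wells as full inhibition; Compound dosing: one concentration, 7.94 µM nominal, 0.794% DMSO; Probe or stimulus: FP-Rh activity-based probe, 375 nM before mixing.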
RanGTP-Impb inh – disruptors of Ran-importin-beta complex formation – biochemical, FRET, CFP-Ran, YFP-importin-beta, homogeneous, primary screen. cell-free CFP-Ran/YFP-importin-beta FRET ratio. inhibition, % (test concentration not listed). hit rate 1.1% among 300,000. AID 2216;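 active means more than half of the replicate wells show a fall in the fluorescence ratio signal beyond about 16%, limit read from the data, passing the limit was not always enough; inconclusive means exactly half of the replicate wells pass the set limit; inactive means fewer than half of replicates pass the limit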
PfM18AAP inh-1 – PfM18AAP enzyme inhibition. recombinant PfM18AAP, H-Glu-NHMec fluorogenic cleavage. inhibition, % at 7.35 µM. hit rate 1.2% among 290,000;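 active means inhibition above the campaign mean inhibition over all tested compounds plus 3 SD, cut at about 28% in these data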
Runt-CBFb FRET – Runt domain-CBFb interaction inhibition; Q01196+Q13951; Cerulean-Runt/Venus-CBFb FRET ratio 530/480, 1 h; inhibition, % at 20 µM; hit rate 0.46% among 220,000; AID 1496;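 active means inhibition over about 50% at 20 µM in the single-dose screen, limit read from the data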
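Assay system: Cerulean-Runt domain / Medium: Tris 50 mM pH 7.5, KCl, K2SO4, 0.01% BSA / Timing: protein complex preformed 1 h, compound exposure 1 h, room temperature, dark / Measured by: FRET, excitation 422 nm, emission at 530 and 480 nm / Evaluation: loss of energy transfer signal / Control set: 5 µM unlabeled CBFb as full-inhibition high control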
PfM18AAP inh-2 – confirmation of Plasmodium falciparum M18 aspartyl aminopeptidase inhibitors | shares compounds with PfM18AAP inh-1 | recombinant PfM18AAP, H-Glu-NHMec fluorogenic cleavage | inhibition, % at 7.35 µM | hit rate 28% among 2,400;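 active means mean inhibition over replicate wells above the hit cutoff set for the earlier primary screen, cut at about 29% in these data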
CTSL1 counter – Cathepsin L (human) inhibition, confirmation; inhibition, % at 5.96 µM; shares compounds with PfM18AAP inh-1; purified cathepsin L1, Z-Leu-Arg-MCA fluorescence; 2,400 tested, under 10 active;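 active means average inhibition across replicates above the hit cutoff set in the earlier primary screen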
Target sequence (P07711 whole entry, looked up): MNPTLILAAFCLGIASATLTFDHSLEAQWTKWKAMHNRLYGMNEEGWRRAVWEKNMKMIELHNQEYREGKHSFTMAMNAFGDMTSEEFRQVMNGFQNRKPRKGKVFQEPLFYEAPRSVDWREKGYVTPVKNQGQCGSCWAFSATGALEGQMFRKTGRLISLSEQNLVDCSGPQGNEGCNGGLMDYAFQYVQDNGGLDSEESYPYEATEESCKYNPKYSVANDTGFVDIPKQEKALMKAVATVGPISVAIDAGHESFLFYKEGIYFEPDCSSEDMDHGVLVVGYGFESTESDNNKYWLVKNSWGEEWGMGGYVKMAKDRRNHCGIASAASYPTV
Large screens that a line does not name were inactive (follow-up assays come after a bar, where shown). Hits are enriched below; roughly 2.9% of the tested compounds scored in any of these assays.

NC(=O)c1ccc(N2CCN(c3ccc(O)cc3)CC2)c([N+](=O)[O-])c1	PfM18AAP inh-1 50 | PfM18AAP inh-2 inactive | CTSL1 counter inactive
COc1cc(SC)ccc1C(=O)N1CCN(c2ccc(O)cc2)CC1	PfM18AAP inh-1 37.4 | PfM18AAP inh-2 inactive | CTSL1 counter inactive
Cc1cc(C)n(-c2cc(O)c(-n3nc(C)cc3C)cc2O)n1	PfM18AAP inh-1 45.6 | PfM18AAP inh-2 inactive | CTSL1 counter inactive
CC(Oc1ccccc1)C(=O)N1CCCc2ccccc21 (stereo unspecified)	none (no result: RanGTP-Impb inh)
Cc1cccc(C)c1NC(=O)c1cccc(N2C(=O)C3CCC(C)CC3C2=O)c1 (stereo unspecified)	none (no result: Hck-Nef inh, Runt-SMMHC FRET, RBBP9 inh, RanGTP-Impb inh, Runt-CBFb FRET)
Cc1cccc2sc(NNC(=O)c3ccc4c(c3)OCCO4)nc12	RanGTP-Impb inh inconclusive, PfM18AAP inh-1 34 | PfM18AAP inh-2 inactive | CTSL1 counter inactive
O=C(NNc1nc2cc3c(cc2s1)OCCO3)c1ccccc1	PfM18AAP inh-1 54 | PfM18AAP inh-2 inactive | CTSL1 counter inactive
O=C(CCCCCn1c(=S)[nH]c2ccc(Br)cc2c1=O)NCC1CCCO1 (stereo unspecified)	none
CCOC(=O)c1nc(Nc2cc(Cl)ccc2OC)c2ccccc2n1	none (no result: Hck-Nef inh, Runt-SMMHC FRET, RBBP9 inh, Runt-CBFb FRET)
O=C(O)c1ccc2c(c1)C1C=CCC1C(c1ccncc1)N2 (stereo unspecified)	PfM18AAP inh-1 37 | PfM18AAP inh-2 inactive | CTSL1 counter inactive
O=C(O)Cc1ccc(O)c(O)c1	none (no result: RBBP9 inh, PfM18AAP inh-1)
O=C1ON=C(c2ccccc2)/C1=C/c1ccc(O)c(O)c1	PfM18AAP inh-1 60 (no result: Hck-Nef inh, Runt-SMMHC FRET, RBBP9 inh, Runt-CBFb FRET) | PfM18AAP inh-2 37 | CTSL1 counter inactive
COCCCNC(=S)NNC(=S)Nc1ccccc1	PfM18AAP inh-1 40 | PfM18AAP inh-2 inactive | CTSL1 counter inactive
CCN(CC)S(=O)(=O)c1ccc(N/N=C/c2cc(OC)ccc2O)nc1	PfM18AAP inh-1 56.6 | PfM18AAP inh-2 inactive | CTSL1 counter inactive
Cc1ccc(CN2C(=O)CSC2c2ccc(F)cc2)cc1 (stereo unspecified)	none (no result: Hck-Nef inh, Runt-SMMHC FRET, RBBP9 inh, Runt-CBFb FRET)
Cc1ccc(N(CC(=O)NCC2CCCO2)C(=O)CCC(=O)Nc2cc(C)on2)cc1 (stereo unspecified)	none (no result: Hck-Nef inh, Runt-SMMHC FRET, RBBP9 inh, Runt-CBFb FRET)
Cc1c(NC(=S)N/N=C\c2ccccc2O)c(=O)n(-c2ccccc2)n1C	PfM18AAP inh-1 36 | PfM18AAP inh-2 inactive | CTSL1 counter inactive
CCN(CC(=O)Nc1c(F)cccc1F)C(=O)c1ccc(NC(=O)CC2SC(N3CCCC3)=NC2=O)cc1 (stereo unspecified)	none (no result: Hck-Nef inh, Runt-SMMHC FRET, RBBP9 inh, PfM18AAP inh-1, Runt-CBFb FRET)
OCC[C@@H]1C[C@H](O)[C@@H](O)[C@@]2(OCCCc3ccccc32)O1	RanGTP-Impb inh inconclusive (no result: Hck-Nef inh, Runt-SMMHC FRET, RBBP9 inh, Runt-CBFb FRET)
Oc1ccc(/C=N/N2CCCCC2)cc1O	PfM18AAP inh-1 65.6 (no result: Hck-Nef inh, Runt-SMMHC FRET, RBBP9 inh, Runt-CBFb FRET) | PfM18AAP inh-2 32.0 | CTSL1 counter inactive
O=C(CCN1C(=O)c2ccccc2C1=O)Nn1cnnc1	PfM18AAP inh-1 45 | PfM18AAP inh-2 46 | CTSL1 counter inactive
Cc1nonc1C1CCCN1Cc1cn[nH]c1-c1ccc2c(c1)OCO2 (stereo unspecified)	none
COCCCNC(=S)NCCc1ccc(F)cc1	none
COc1ccc(NC(=O)C(=O)NCCC2CCCCN2S(=O)(=O)c2ccc(F)cc2)cc1 (stereo unspecified)	none (no result: Hck-Nef inh, Runt-SMMHC FRET, RBBP9 inh, PfM18AAP inh-1, Runt-CBFb FRET)
COCCCNC(=S)NNC(=S)Nc1ccc(F)cc1F	PfM18AAP inh-1 32 | PfM18AAP inh-2 inactive | CTSL1 counter inactive
CCOC(=O)C1CCN(S(=O)(=O)c2ccc3c(c2)CC(C)N3C(=O)C2CC2)CC1 (stereo unspecified)	none (no result: Hck-Nef inh, Runt-SMMHC FRET, RBBP9 inh, Runt-CBFb FRET)
CC(C)N(C(C)C)S(=O)(=O)c1ccc(NN)nc1	PfM18AAP inh-1 37.6 | PfM18AAP inh-2 36.9 | CTSL1 counter inactive
COc1ccc(-c2oc3cc(O)c(OC)c(O)c3c(=O)c2OC)cc1	none (no result: RBBP9 inh, PfM18AAP inh-1)
OCCCc1ccc(O)c(O)c1	RanGTP-Impb inh inconclusive, PfM18AAP inh-1 44.5 | PfM18AAP inh-2 inactive | CTSL1 counter inactive
Cc1ccc(C(=O)O)cc1NC(=S)NC(=O)c1ccc(COc2ccccc2)cc1	none (no result: Hck-Nef inh, Runt-SMMHC FRET, RBBP9 inh, Runt-CBFb FRET)
Cc1c(NC(=S)N/N=C/c2ccc(Br)cc2)c(=O)n(-c2ccccc2)n1C	none
CC(C)N(CCCNC(=O)c1nn(C)c2c1CS(=O)(=O)c1ccccc1-2)Cc1ccccc1	none (no result: Hck-Nef inh, Runt-SMMHC FRET, RBBP9 inh, Runt-CBFb FRET)
